In PubChem BioAssay AID588423 (The Scripps Research Institute Molecular Screening Center, 2011):
The source made the active and inactive calls.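 The calls were made as follows: active = IC50 at or below 1 µM; inactive = the rest.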

Target: Protein-arginine deiminase type-4 (Homo sapiens) (UniProt Q9UM07)
Experiment: recombinant human PAD4 inhibitors – biochemical, BAEE substrate, citrulline absorbance, 0-15 µM range, late-stage follow-up (AID 588423)
Details: recombinant PAD4, BAEE citrulline colorimetric absorbance
Method in brief: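 Compound dosing: seven concentrations, 0–15 µM. Material: recombinant human PAD4 enzyme. Input: 0.2 µM PAD4 enzyme. Reagent: 10 mM BAEE. Signal: citrulline color, absorbance 540 nm. Times: 15 min compound preincubation, 15 min BAEE reaction, 37 °C.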

Chain of Protein-arginine deiminase type-4 (Homo sapiens) (Q9UM07 whole entry, looked up): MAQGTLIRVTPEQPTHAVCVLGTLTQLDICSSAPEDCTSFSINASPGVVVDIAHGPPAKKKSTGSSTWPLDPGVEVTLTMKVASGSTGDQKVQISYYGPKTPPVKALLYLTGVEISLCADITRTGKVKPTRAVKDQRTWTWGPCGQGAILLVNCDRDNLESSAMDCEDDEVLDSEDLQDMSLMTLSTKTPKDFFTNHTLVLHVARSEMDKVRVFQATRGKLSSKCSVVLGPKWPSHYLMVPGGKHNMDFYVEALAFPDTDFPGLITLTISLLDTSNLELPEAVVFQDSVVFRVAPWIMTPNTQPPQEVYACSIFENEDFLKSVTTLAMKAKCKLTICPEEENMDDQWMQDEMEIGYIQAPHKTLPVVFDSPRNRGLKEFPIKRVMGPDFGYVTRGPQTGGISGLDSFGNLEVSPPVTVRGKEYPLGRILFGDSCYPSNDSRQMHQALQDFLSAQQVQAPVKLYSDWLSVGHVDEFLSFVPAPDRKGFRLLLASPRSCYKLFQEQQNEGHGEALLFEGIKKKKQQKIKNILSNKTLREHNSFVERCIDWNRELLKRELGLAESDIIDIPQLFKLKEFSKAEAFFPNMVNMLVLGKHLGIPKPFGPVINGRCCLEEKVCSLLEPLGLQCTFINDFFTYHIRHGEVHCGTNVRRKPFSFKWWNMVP

Question: With `O=C1C(O)=C(O)C(=O)c2ncccc21` as the molecule, how does the IC50 read?
Answer: The IC50 was “inactive”.
